Source: ChEMBL document CHEMBL1151695, “Design, synthesis and preliminary pharmacological evaluation of new analogues of DM232 (unifiram) and DM235 (sunifiram) as cognition modulators” (Bioorg Med Chem, 2008)

How the values were obtained:
Mus musculus [1] = assay: Antiamnesic activity in scopolamine-induced mouse assessed as latency time to enter dark room in retention session at 0.001 mg/kg, ip treated 20 mins before training session by passive avoidance test; type: functional; settings: route intraperitoneal
Summary of the method: (§1)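 Step-through passive avoidance in mice: lit and dark compartments joined by a guillotine door. Entering the dark side drops the mouse 40 cm into 10 °C water, a non-painful punishment. Mice not entering within 60 s at training were excluded. Compound given ip at 1:10 dilution steps […], 20 min before training. Vehicle was saline or saline/DMSO 4:1. Scopolamine 1.5 mg/kg ip immediately after punishment. Retention tested next day. MED is the lowest dose reversing amnesia.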

Mus musculus [2] = organism: Mus musculus; assay: Effect on passive avoidance in mouse treated 20 mins before training session; type: functional; settings: read-out: MED
Summary of the method: (§2)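 Same step-through passive avoidance without scopolamine. Punishment is a 40 cm fall into 10 °C water on entering the dark room. Mice not entering within 60 s at training were excluded. Compound given ip at 1:10 dilution steps, 20 min before training, in saline or saline/DMSO 4:1. Controls received an extra saline injection right after training. Latency to enter the dark room recorded at training and at next-day retention.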

Mus musculus [3] = assay: Antiamnesic activity in ip dosed mouse assessed as reversal of scopolamine-induced memory loss treated 20 mins before training session by passive avoidance test; type: functional; settings: read-out: MED; summary of the method: as §1
Mus musculus [4] = organism: Mus musculus; assay: Toxicity in mouse assessed as motor coordination after 45 mins by rotarod test; type: organism-based; settings: in vivo, 0.75 h
Summary of the method: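 Rota-rod: rod 30 cm long, 15 cm above the base, split into five sections, rotating at 16 rpm. Falls counted over 30 s. Mice with fewer than 3 or more than 6 falls in the pretest were rejected. Performance measured at pretest and 15, 30 and 45 min after test start. Compared with saline-treated mice.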

Mus musculus [5] = assay: Effect on passive avoidance in mouse assessed as latency time to enter dark room in retention session at 0.01 mg/kg, ip treated 20 mins before training session; type: functional; settings: route intraperitoneal; summary of the method: as §2
Mus musculus [6] = assay: Antiamnesic activity in scopolamine-induced mouse assessed as latency time to enter dark room in training session at 0.001 mg/kg, ip treated 20 mins before training session by passive avoidance test; type: functional; settings: route intraperitoneal; summary of the method: as §1
Mus musculus [7] = organism: Mus musculus; assay: Toxicity in mouse assessed as spontaneous motility and inspection activity after 5 mins by hole board test; type: organism-based; settings: in vivo
Summary of the method: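 Hole-board: 40 cm square plane with 16 holes of 3 cm, arranged 4×4. Each mouse placed centrally and free to move for […]. Photocells counted locomotion (spontaneous motility) and hole exploration, both as counts in 5 min. Compared with saline-treated mice.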

Mus musculus [8] = assay: Effect on passive avoidance in mouse assessed as latency time to enter dark room in training session at 0.01 mg/kg, ip treated 20 mins before training session; type: functional; settings: route intraperitoneal; summary of the method: as §2
Mus musculus [9] = assay: Antiamnesic activity in scopolamine-induced mouse assessed as latency time to enter dark room in training session at 30 mg/kg, ip treated 20 mins before training session by passive avoidance test; type: functional; settings: route intraperitoneal
Mus musculus [10] = assay: Antiamnesic activity in scopolamine-induced mouse assessed as latency time to enter dark room in retention session at 30 mg/kg, ip treated 20 mins before training session by passive avoidance test; type: functional; settings: route intraperitoneal
Summary of the method: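 Mouse step-through passive avoidance in a two-compartment box (lit and dark, guillotine door); entry into the dark side is punished by a fall from 40 cm into a 10 °C water bath. Drug given ip 20 min before training. Scopolamine 1.5 mg/kg given immediately after training. Retention tested the next day, read as latency to enter the dark room. Mice not entering within 60 s at training were excluded.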

| Structure (SMILES) | Activity (Mus musculus [1]) [s] | minimal effective dose (Mus musculus [2]) [mg/kg] | minimal effective dose (Mus musculus [3]) [mg/kg] | Activity (Mus musculus [4]) | Activity (Mus musculus [5]) [s] | Activity (Mus musculus [6]) [s] | Activity (Mus musculus [7]) | Activity (Mus musculus [8]) [s] | Activity (Mus musculus [9]) [s] | Activity (Mus musculus [10]) [s] |
| --- | --- | --- | --- | --- | --- | --- | --- | --- | --- | --- |
| CCC(=O)N1CCN(C(=O)c2ccccc2)CC1 [SUNIFIRAM] | 91.5 | 0.01 | 0.001 | Non-toxic | 126.7 | 20.5 | Non-toxic | 18.1 | – | – |
| O=C1CCC2CN(S(=O)(=O)c3ccc(F)cc3)CCN12 (centres undefined) [UNIFIRAM] | 104.4 | 0.01 | 0.001 | Non-toxic | 131.6 | 19.7 | Non-toxic | 15.4 | – | – |
| NC(=O)CN1CCCC1=O [PIRACETAM] | – | – | 30 | – | – | – | – | – | 17.6 | 108.8 |
